In the library only some 3.7% were active in any assay of this set; here they are far more common.
KCNK9 inh: KCNK9 potassium channel inhibitors, primary screen, HEK293 cells, thallium flux. 1.2% of 310,000 active. FluxOR thallium flux fluorescence; active compounds read low. B-score at 10 µM. Potassium channel subfamily K member 9 (Homo sapiens), Q9NPC2. AID 488922, 2010;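 active means ratio B-score over 3 SD below the library mean, with starting fluorescence within 5 SD of its mean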;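 further: negative B-score means less thallium flux so channel inhibition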
Target sequence (Q9NPC2 whole entry, looked up): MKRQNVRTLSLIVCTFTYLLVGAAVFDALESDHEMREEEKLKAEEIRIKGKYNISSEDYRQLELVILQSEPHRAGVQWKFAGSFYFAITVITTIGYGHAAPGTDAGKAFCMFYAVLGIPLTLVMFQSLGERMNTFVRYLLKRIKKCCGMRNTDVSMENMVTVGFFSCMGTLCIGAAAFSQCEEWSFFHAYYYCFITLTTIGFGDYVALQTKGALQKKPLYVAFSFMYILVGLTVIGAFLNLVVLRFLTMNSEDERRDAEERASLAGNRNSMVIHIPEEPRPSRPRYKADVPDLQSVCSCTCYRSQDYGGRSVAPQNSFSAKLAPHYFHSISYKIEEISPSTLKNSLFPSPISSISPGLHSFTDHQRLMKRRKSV
KCNQ1 inh: inhibitors of human KCNQ1 channel, primary screen, cell-based, thallium flux, high-throughput; B-score at 10 µM; CHO-K1 KCNQ1, FluxOR thallium flux fluorescence; active compounds read high; 1.3% of 310,000 active; Potassium voltage-gated channel subfamily KQT member 1 (Homo sapiens), P51787;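 active means compounds whose thallium flux B-score, printed positive for inhibition, exceeds three library SD while starting fluorescence stays within three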;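 further: channel opened by potassium depolarization with thallium stimulus after 20 min compound exposure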
KCNK3 block: human KCNK3 channel inhibitors, primary screen, CHO cells, FluxOR thallium flux, B-score | Potassium channel subfamily K member 3 (Homo sapiens), O14649 | 0.84% of 340,000 active | AID 602410, 2012 | B-score at 10 µM | FluxOR fluorescence; active compounds read low;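 active means B-score under library mean minus 4 SD, starting fluorescence ratio at most library mean plus 5 SD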;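 further: more negative B-score means stronger inhibition of thallium flux through KCNK3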
KCNQ1 pot: potentiators or activators of KCNQ1 channel, primary screen, cell-based, thallium flux, high-throughput. Potassium voltage-gated channel subfamily KQT member 1 (Homo sapiens), P51787. CHO-K1 KCNQ1, thallium flux FluxOR fluorescence; active compounds read high. B-score at 10 µM. 0.35% of 310,000 active. AID 2648, 2010;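 active means fluorescence ratio B-score, a plate-corrected score, at least three library SD, with initial intensity B-score within 5 SD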
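Doses: Single concentration per compound, DMSO matched to controls | Test system: KCNQ1-transfected CHO-K1 cells | Timing: 90 min dye loading and 20 min compound exposure, both at room temperature | Measured by: Kinetic FluxOR thallium fluorescence, 10-s 1-Hz baseline, 110-s post-stimulus read | Medium: Assay buffer with matched DMSO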
hERG protect: hERG rescue from dofetilide block, primary screen, cell-based, CHO-hERG, FluxOR thallium flux, dofetilide IC70; Voltage-gated inwardly rectifying potassium channel KCNH2 (Homo sapiens), Q12809; dofetilide IC70 present; activation (rescue from dofetilide block), less the hit threshold, % at 10 µM; 0.51% of 310,000 active; AID 1511, 2009;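 active means activation above the mean of controls blocked by dofetilide plus 5 SD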;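 further: thallium influx through hERG after potassium depolarization seen as dye fluorescence rise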
Kir21 inh: inhibitors of mouse Kir2.1 inward-rectifier potassium channel. HEK293-Kir2.1, FluxOR thallium flux fluorescence; active compounds read low. B-score at 10 µM. 0.85% of 310,000 active. AID 1672, 2009. Inward rectifier potassium channel 2 (Mus musculus), P35561;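 active means fluorescence ratio B-score at or below minus 3 SD of library scores, with starting-brightness B-score within 2 SD, cut at about -4.2 in these data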;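 further: channel flux triggered by added potassium and thallium sulfate stimulus; B-score of peak minus minimum fluorescence over baseline after thallium stimulus; more negative B-score means stronger Kir2.1 block with less thallium influx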
* = called active by the depositor.

How did CSc1nc(-c2cccs2)c(C#N)c(=O)[nH]1 do in these assays?
KCNK9 inh: inactive; KCNQ1 inh: inactive; KCNK3 block: inactive; KCNQ1 pot: inactive; hERG protect: -6; Kir21 inh: 0.67

What do the screens show for `S=c1[nH]nc(-c2ccccn2)n1/N=C/c1ccc(-c2ccccc2Br)o1`?
KCNK9 inh: inactive; KCNQ1 inh: inactive; KCNK3 block: inactive; KCNQ1 pot: inactive; hERG protect: 14*; Kir21 inh: -0.79

What do the screens show for `CCc1nnc(NC(=O)CSc2n[nH]c(-c3ccccc3O)n2)s1`?
KCNK9 inh: inactive; KCNQ1 inh: inactive; KCNK3 block: inactive; KCNQ1 pot: inactive; hERG protect: -9; Kir21 inh: -0.33

How did Cc1cc(NS(=O)(=O)c2ccccc2)c(C)c(Cl)c1O do in these assays?
KCNK9 inh: inactive; KCNQ1 inh: inactive; KCNK3 block: inactive; KCNQ1 pot: inactive; hERG protect: -16; Kir21 inh: -5.8*

Results for C#CCOCCOCCOCCNc1nc(N2CCN(C(=O)[C@H](CCCN=C(N)N)n3cc(C(N)[C@H](C)CC)nn3)CC2)nc(N2CCN(C(=O)[C@H](CC(N)=O)n3cc(C(N)[C@@H](C)CC)nn3)CC2)n1 (stereo partly specified) ?
KCNK3 block: inactive

What do the screens show for `O=C1CC(O)(C(F)(F)F)Oc2c1ccc1ccccc21` (stereo unspecified)?
KCNK9 inh: inactive; KCNQ1 inh: inactive; KCNK3 block: inactive; KCNQ1 pot: 8*; hERG protect: 6.8*; Kir21 inh: 0.51

Results for O=c1cc(CCl)nc(Cc2c(Cl)cccc2Cl)[nH]1 ?
KCNK9 inh: inactive; KCNQ1 inh: inactive; KCNK3 block: inactive; KCNQ1 pot: inactive; hERG protect: -6; Kir21 inh: 0.1

Results for Cc1cnc(C(=O)OCC(=O)Nc2ccc(Br)c(C)c2)cn1 ?
KCNK3 block: inactive

How did COc1ccccc1CNC(=O)C1(NC(=O)Nc2ccc(C)cc2)CCCCC1 do in these assays?
KCNK9 inh: inactive; KCNQ1 inh: inactive; KCNK3 block: inactive; KCNQ1 pot: inactive; hERG protect: -14; Kir21 inh: 0.12

How did c1ccc2c(c1)Sc1ccccc1-n1cnnc1-2 do in these assays?
KCNK9 inh: inactive; KCNQ1 inh: inactive; KCNK3 block: inactive; KCNQ1 pot: inactive; hERG protect: -4; Kir21 inh: -0.95

Results for CC1CCN(C(C(=O)Nc2ccc(C(C)C)cc2)c2ccc3c(c2)OCO3)CC1 (stereo unspecified) ?
KCNK9 inh: -8.1*; KCNQ1 inh: inactive; KCNK3 block: inactive; KCNQ1 pot: inactive; hERG protect: -12; Kir21 inh: 0.12

What do the screens show for `CC(Sc1nncn1C)C(=O)Nc1ccc(N2CCCCC2)cc1` (stereo unspecified)?
KCNK3 block: inactive

Results for CC(C)CS(=O)(=O)C1=NSC2=NC(=O)/C(=C\c3ccc(OC(=O)c4ccco4)cc3)C(=N)N21 ?
KCNK9 inh: inactive; KCNQ1 inh: inactive; KCNK3 block: inactive; KCNQ1 pot: inactive; hERG protect: -8; Kir21 inh: -4.4*

How did CC(C)C(c1nnnn1Cc1ccco1)N1CCN(c2cccc(Cl)c2)CC1 (stereo unspecified) do in these assays?
KCNK9 inh: -8*; KCNQ1 inh: inactive; KCNK3 block: inactive; KCNQ1 pot: inactive; hERG protect: -4; Kir21 inh: 0.02

Results for CCN1C[C@@H]2[C@@H]3C(=O)N(C)C(=O)[C@@H]3[C@](CC)(C1=O)N2C(=O)c1ccc(C)cc1 ?
KCNK3 block: inactive

What do the screens show for `Clc1cccc(-c2ccc(-c3nc4ccccn4c3NCc3ccccc3)cc2)c1`?
KCNK3 block: -9.6*

Results for CCOC(=O)c1c(-c2ccc(C)o2)csc1NC(=S)NC(=O)N(C)C ?
KCNK9 inh: inactive; KCNQ1 inh: inactive; KCNK3 block: inactive; KCNQ1 pot: 39*; hERG protect: 14*; Kir21 inh: -0.04

How did CC(C)[C@H](NC(=O)c1ccco1)C(=O)OCC(=O)c1ccc(Br)s1 do in these assays?
KCNK3 block: inactive

Results for NC(=O)c1cccnc1Nc1cccc([N+](=O)[O-])c1 ?
KCNK9 inh: inactive; KCNQ1 inh: inactive; KCNK3 block: inactive; KCNQ1 pot: inactive; hERG protect: 9.4*; Kir21 inh: -0.11

How did N#Cc1ccccc1OCC(=O)NCC(c1cccs1)N1CCOCC1 (stereo unspecified) do in these assays?
KCNK9 inh: inactive; KCNQ1 inh: inactive; KCNK3 block: inactive; KCNQ1 pot: inactive; hERG protect: -2; Kir21 inh: -0.55

Results for CCC1CCCCN1c1nc(-c2cccc(OC)c2O)nc2ccccc12 (stereo unspecified) ?
KCNK9 inh: -7.6*; KCNQ1 inh: inactive; KCNK3 block: inactive; KCNQ1 pot: inactive; hERG protect: -17; Kir21 inh: 0.5

What do the screens show for `O=C(CC(c1ccccc1)c1ccccc1O)NCc1ccccc1Cl` (stereo unspecified)?
KCNK9 inh: -7.5*; KCNQ1 inh: inactive; KCNK3 block: inactive; KCNQ1 pot: inactive; hERG protect: -10; Kir21 inh: -1.5

Results for C=C(CN(C)C)C(=O)c1ccc(OC2OC(COC(C)=O)C(OC(C)=O)C(OC(C)=O)C2OC(C)=O)cc1 (stereo unspecified) ?
KCNK3 block: inactive

Results for Cc1noc(C)c1CSc1nc2ccccc2n1CCc1ccccc1 ?
KCNK9 inh: inactive; KCNQ1 inh: inactive; KCNK3 block: inactive; KCNQ1 pot: inactive; hERG protect: -15; Kir21 inh: -7.2*

Results for O=CC1=C(c2ccccc2)Oc2ccccc2O1 ?
KCNK9 inh: inactive; KCNQ1 inh: 6*; KCNK3 block: inactive; KCNQ1 pot: inactive; hERG protect: -9; Kir21 inh: -7.6*

Source: PubChem
